Bioassay records (PubChem BioAssay)
Compounds with a hit are over-represented: about 1.7% of the library has one in this group of screens.
CSN inh – CSN deneddylation inhibition; Purified CSN, SCF-Nedd8-OG deneddylation, fluorescence polarization; inhibition, % at 12.5 µM; 360,000 tested, 0.38% active;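 active = pattern-corrected inhibition above about 35%, with an unprinted fluorescence ratio check between 0.5 and 1.5, limit read from the data, passing the limit was not always enough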
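Material: human Csn5 produced in HEK293T cells; Input: enzyme 0.24 nM; Reagent: SCFSkp2-Nedd8OG substrate at 10 nM final; Dosing: 12.5 µM compound; Incubation: 90 min reaction at room temperature; Detection: fluorescence polarization of the substrate; Evaluation: % inhibition of substrate cleavage by Csn5; Control set: substrate-only high control, full reaction low control.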
HNF4A DNA FP – change in binding of human HNF4 alpha to DNA | P41235 | HNF4a-FITC DNA binding, fluorescence polarization, 1 h | activity change, % at 10 µM | 360,000 tested, 0.3% active | AID 1224865; in the data active = activity change above about 30%, passing the limit was not always enough
Target sequence (P41235 whole entry, looked up): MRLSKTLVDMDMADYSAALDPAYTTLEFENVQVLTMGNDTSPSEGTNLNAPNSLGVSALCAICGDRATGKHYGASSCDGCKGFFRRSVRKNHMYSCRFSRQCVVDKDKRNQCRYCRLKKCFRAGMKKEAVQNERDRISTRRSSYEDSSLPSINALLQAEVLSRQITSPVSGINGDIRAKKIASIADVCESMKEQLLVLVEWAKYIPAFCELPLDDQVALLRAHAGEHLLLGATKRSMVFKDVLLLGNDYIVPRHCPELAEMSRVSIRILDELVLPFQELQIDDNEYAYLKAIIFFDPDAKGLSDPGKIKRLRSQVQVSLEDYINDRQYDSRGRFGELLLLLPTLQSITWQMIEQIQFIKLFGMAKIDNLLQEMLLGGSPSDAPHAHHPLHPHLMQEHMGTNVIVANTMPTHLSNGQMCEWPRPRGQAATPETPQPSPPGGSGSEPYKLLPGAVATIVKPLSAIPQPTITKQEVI
IDE act – boosts human insulin-degrading enzyme activity in HEK cells. P14735. FAbeta-B cleavage, fluorescence polarization; 0% vehicle, 100% cell-free pure enzyme wells. activation, % at 5.96 µM. 340,000 tested, 0.073% active;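 active = activation above the mean of all tested compounds plus 3 SD, set per screening campaign, cut at about 17% in these data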
Tb MetRS inh – blocks T. brucei methionyl-tRNA synthetase activity. inhibition, % at 11.9 µM. purified T. brucei MetRS, ATP depletion, Kinase-Glo luminescence. 360,000 tested, 0.4% active;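 active = inhibition above a per-plate cutoff of the control wells' mean inhibition plus 3 SD, cut at about 5.5% in these data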
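Dosing: 11.9 µM compound single dose, 0.9% DMSO; Assay system: purified T. brucei MetRS enzyme; Measured by: Kinase-Glo luciferase luminescence reporting remaining unconsumed ATP; Schedule: 15 min plus 2 h at 25 °C.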
TPT1 inh – inhibitors of Candida albicans tRNA 2'-phosphotransferase TPT1. recombinant caTPT1, FP RNA substrate dephosphorylation. AID 1962. inhibition, % at 5 µM. 300,000 tested, 0.81% active;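 active = inhibition above the mean of all tested compounds plus 3 SD, set per screening campaign, cut at about 24% in these data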
IDE cell inh – inhibitors of human insulin-degrading enzyme in cells. P14735. HEK cells, FAbetaB cleavage, fluorescence polarization. inhibition, % at 5.59 µM. 320,000 tested, 0.41% active. AID 434962;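 active = percent inhibition above the average of all tested compounds plus 3 SD, set per screening campaign, cut at about 16% in these data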;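 note: IDE supplied by intact live HEK cells; FP after avidin binding of uncleaved biotin substrate so inhibition keeps polarization high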
caTPT1 confirm – confirmation of Candida albicans TPT1 inhibitors. inhibition, % at 5 µM. recombinant caTPT1, fluorescence polarization, RNase T1 coupled. shares compounds with TPT1 inh. 2,400 tested, 74% active;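 active = inhibition above the primary screen limit, the mean inhibition of all tested compounds plus 3 SD, cut at about 25% in these data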
RNase T1 inh – counter-screen for TPT1 inhibitors: inhibitors of Aspergillus oryzae RNase T1; shares compounds with TPT1 inh; inhibition, % at 5 µM; 2,400 tested, 83% active; AID 2153; RNase T1 cleavage, fluorescence polarization, 1536-well;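 active = inhibition above the solvent-only control well mean plus 3 SD, limit set per screening run, cut at about 23% in these data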;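 note: inhibitors block cleavage so intact labeled substrate keeps polarization high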
Numbers stand for hits; n = inactive; x = not tested or not shown; + = active, no number.

SMILES	CSN inh	HNF4A DNA FP	IDE act	Tb MetRS inh	TPT1 inh	IDE cell inh	caTPT1 confirm	RNase T1 inh
O=Cc1ccc(N2CCCC2)o1	n	n	n	n	n	n	x	x
NC1=NC(=O)/C(=C/c2cc(Br)c(O)c(Br)c2)S1	n	n	n	n	37	n	49	62
CN1CCc2c(sc3c2C(=O)NC(c2ccc(-c4ccc(Cl)cc4)o2)N3)C1 (stereo not given)	n	n	x	n	90.6	n	86.0	95.9
CCOc1ccc(/C=C2\SC(=S)N(Nc3ccccc3)C2=O)cc1OC	n	n	n	n	n	n	x	x
O=C(C1=C[C@H](c2ccc3c(c2)OCO3)C[C@H](OCCCCO)O1)N1CCN(Cc2ccc3c(c2)OCO3)CC1	n	n	n	n	n	n	x	x
COc1cccc(-n2c(SCC(N)=O)nc3ccccc3c2=O)c1	n	n	n	n	40.4	n	60.2	74.6
CCC(C(=O)O)N1C(=O)/C(=C/c2cccn2C)SC1=S (stereo not given)	82	101	n	n	118	n	124	130
CCCNc1ncnc2nc[nH]c12	n	n	n	n	n	n	x	x
CCOC(=O)/C(C#N)=C\c1cc(C)n(-c2ccccc2)c1C	n	n	n	n	n	n	x	x
CCOC(=O)c1c(/N=C/N(C)C)sc(/C=N/Nc2ccccc2)c1-c1ccccc1Cl	n	n	n	n	35	n	40	52
COc1cc(/C=C2\COC/C(=C\c3ccc(O)c(OC)c3)C2=O)ccc1O	n	n	n	n	n	n	x	x
Cc1csc(Nc2ccccc2)n1	n	n	n	n	+	n	n	n
Nc1c(C(=O)O)sc2nc(-c3ccccc3)cc(-c3ccc(F)cc3)c12	n	35	n	n	29	n	27	38
CC(C)(C)CC(=O)Nc1nn[nH]n1	n	n	n	n	27	n	n	n
CC(=O)N/C(=C\c1ccccc1)C(=O)OC/C=C/c1ccccc1	n	n	n	n	n	n	x	x
Cc1[nH]c2ccccc2c1/C=N/NC(=S)NC(C)C	n	n	n	n	25	n	39	45
COc1ccc(CN=Cc2[nH]c3ccc(Br)c(Cl)c3c2O)cc1	n	n	n	n	88	n	136	131
CCOC(=O)c1c(NC(=O)COC)sc(C(C)=O)c1C	n	n	n	n	n	n	x	x
O=C(Cn1c2ccccc2c(=O)c2ccccc21)Nc1cccc(F)c1	n	n	n	n	n	n	x	x
CNc1ccc(Br)cc(C(=O)/C=C/c2cccc(OC)c2OC)c1=O	n	n	n	n	41	n	65	76
O=C1N/C(=C/c2ccc(N3CCCC3)cc2)C(=O)N1c1ccccc1	n	n	n	n	34.5	n	49.5	62.6
CN1CCc2c(sc3c2C(=O)NC(c2cccc(OC(=O)c4cccs4)c2)N3)C1 (stereo not given)	36	34	n	n	99	n	110	110
Oc1[nH]c2ccccc2c1N=Nc1ccccc1F	n	n	n	n	138	n	129	130
COc1ccccc1CNC(=O)CCNC(=O)c1ccco1	n	n	n	n	x	x	x	x
Cc1cc(SCC(=O)NC2CC2)nc2ccccc12	n	n	n	n	x	n	x	x
CC1CC(C)C(=O)C(C(CC2CC(=O)NC(=O)C2)OC(=O)CC(=O)c2ccccc2)C1 (stereo not given)	n	n	n	n	x	x	x	x
Cc1cccc(NC(=O)c2ccc(NCCc3ccccc3)c([N+](=O)[O-])c2)c1	89	n	n	n	46	n	111	133
COC(=O)[C@@]12C[C@@H](CC(=O)NCc3cccc(C(F)(F)F)c3)C(=O)N(CCc3ccc(OC)c(OC)c3)C1=CCC(C)(C)C2	n	n	x	n	x	x	x	x
COCCCNC(=O)N1c2ccccc2Sc2ccccc21	n	n	n	n	25	n	n	n
